Measurements reported in ChEMBL document CHEMBL4177555, “Mycobacterium tuberculosis lysine-ɛ-aminotransferase a potential target in dormancy: Benzothiazole based inhibitors” (Bioorg Med Chem, 2017).
Converted amounts (≈) assume the structure as drawn. The source made the active and inactive calls. The calls are words filed in the database; no cut-off is given here.

What was measured:
[1] = target: T1, L-lysine-epsilon aminotransferase (Mycobacterium tuberculosis, UniProt P9WQ77); assay: Inhibition of Mycobacterium tuberculosis LAT using L-lysine as substrate by spectroscopic method
T1 sequence (P9WQ77 whole entry): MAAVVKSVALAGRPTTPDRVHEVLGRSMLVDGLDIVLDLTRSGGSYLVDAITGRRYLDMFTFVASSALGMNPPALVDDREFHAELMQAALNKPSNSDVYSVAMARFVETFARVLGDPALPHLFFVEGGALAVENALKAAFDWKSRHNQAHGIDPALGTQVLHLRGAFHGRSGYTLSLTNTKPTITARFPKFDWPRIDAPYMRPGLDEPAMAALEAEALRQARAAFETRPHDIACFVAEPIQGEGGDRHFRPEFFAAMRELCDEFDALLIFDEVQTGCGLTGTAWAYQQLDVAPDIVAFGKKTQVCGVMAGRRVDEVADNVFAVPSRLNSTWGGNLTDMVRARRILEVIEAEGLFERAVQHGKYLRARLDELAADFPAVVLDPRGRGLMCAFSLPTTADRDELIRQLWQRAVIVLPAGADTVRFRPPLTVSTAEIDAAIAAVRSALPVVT
Outline: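 Purified recombinant MTB LAT incubated 1 h at 37 °C in 200 mM phosphate pH 7.2 with 1.5 mM L-lysine, 1.5 mM α-ketoglutarate and 15 µM pyridoxal 5-phosphate, with compounds at several concentrations. Stopped with 10% TCA in ethanol. Products read as o-aminobenzaldehyde adduct at 465 nm and at 280 nm.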

[2] = test system: Mycobacterium tuberculosis; assay: Antibacterial activity against replicative stage Mycobacterium tuberculosis H37Rv after 7 days by MABA; type: functional; settings: 168 h
Outline: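 MABA run in duplicate. H37Rv from fresh LJ medium grown in 7H9/OADC at 37 °C to McFarland no.1, then diluted 1:25 as inoculum. Compounds tested in serial dilutions. After 7 days, alamar blue/Tween 80 (1:1) added and plates re-incubated overnight.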

[3] = Growth inhibition of mouse RAW264.7 cells at 50 ug/ml after 48 hrs by MTT assay relative to control; type: cell-based; settings: read-out: GI
Outline: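 RAW 264.7 mouse macrophages exposed to compound at 50 µg/ml for 48 h. Viability read as MTT conversion to formazan.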

[4] = test system: Mycobacterium tuberculosis; assay: Antibacterial activity against non-replicative stage Mycobacterium tuberculosis H37Rv; type: functional, organism-based
[5] = test system: Mycobacterium tuberculosis; assay: Antibacterial activity against Mycobacterium tuberculosis H37Rv nutrient starvation model assessed as log reduction in bacterial colonies at 10 ug/ml measured after 7 days by MPN assay; type: functional
Outline: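 H37Rv grown in 7H9/OADC to OD 0.8–1.0, washed twice, then held in PBS in sealed bottles at 37 °C for 6 weeks. Starved aliquots exposed to compound at 10 µg/ml for 7 days. Persisters enumerated by MPN assay.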

[6] = test system: Mycobacterium tuberculosis; assay: Antibiofilm activity against Mycobacterium tuberculosis assessed as log reduction in bacterial count at 10 ug/ml measured after 7 days by MPN assay; type: functional
Outline: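 MTB inoculated 1:100 in Sauton's medium, sealed and grown 5 weeks at 37 °C to form a mature biofilm. Compound added to the medium (n=4) for 7 days. Tween-80 0.1% added, cells washed in PBS/10% glycerol/0.05% Tween-80 and homogenised. Persisters compared with solvent control by MPN assay.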

Mycobacterium marinum [7] = assay: Antibacterial activity against Mycobacterium marinum ATCC BAA-535 infected in Zebra fish assessed as log reduction in bacterial counts at 10 mg/kg, po administered for 7 days by MPN assay; type: functional
Outline: (§1)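 Adult zebrafish (n=6 per group) infected intraperitoneally with M. marinum ATCC BAA-535 grown at 30 °C in 7H9 broth (about 0.75 million bacteria). From day 7 after infection, drug given orally by micropipette for 7 days. Fish then homogenised, tissue taken up in 7H9 broth, and bacterial counts read by MPN assay.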

[8] = test system: Mycobacterium tuberculosis; assay: Antibacterial activity against Mycobacterium tuberculosis H37Rv infected in 3D culture of human PBMC assessed as colony forming units treated for 4 days measured after 3 days; type: functional
Outline: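 PBMCs at 5x10^5 cells/well in collagen–fibronectin ECM (pH 7.0), infected with H37Rv at MOI 0.1, grown in RPMI with 20% human serum at 37 °C/CO2. Granulomas treated 4 days, then with or without Rif for 3 more days. Collagenase release, Triton X-100 lysis, 7H10 plating, cfu counted after 4 weeks.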

Mycobacterium marinum [9] = assay: Antibacterial activity against Mycobacterium marinum ATCC BAA-535 infected in Zebra fish assessed as log reduction in bacterial counts at 5 mg/kg, po administered for 7 days by MPN assay; type: functional; outline: as §1

Structure (SMILES)	IC50 [1] [µM]	MIC [2] [µM]	inhibition at 48 h, 50 ug/ml [3] [%]	Activity [4]	log(activity) [5]	log(activity) [6]	log(activity) (Mycobacterium marinum [7])	Activity [8] [×10⁵ CFU]	log(activity) (Mycobacterium marinum [9])
N#C/C(=C\c1cccs1)c1nc2ccccc2s1	92.6	> 93.3	17.3						
N#C/C(=C\c1ccc(-c2ccc(C(=O)O)cc2)s1)c1nc2ccccc2s1	6.72	2.01 (≈ 0.781 µg/mL)	5.64	Active					
COc1cc(/C=C(\C#N)c2nc3ccccc3s2)cc(OC)c1OC	64.9	> 71	12.6						
N#C/C(=C\c1ccc[nH]1)c1nc2ccccc2s1	17	> 99.6	56.4						
N#C/C(=C\c1ccc(OCC(=O)O)cc1)c1nc2ccccc2s1	3.08	4.64 (≈ 1.56 µg/mL)	12.7	Active	2.8				
N#C/C(=C\c1ccc(-c2ccc(C(=O)O)cc2)o1)c1nc2ccccc2s1	14.1	> 67.2	15.2						
N#C/C(=C\c1ccc(OCc2ccccc2)cc1)c1nc2ccccc2s1	47.9	68 (≈ 25 µg/mL)	22.8						
N#C/C(=C\c1ccc(-c2cccc(C(=O)O)c2)s1)c1nc2ccccc2s1	5.73	64.4 (≈ 25 µg/mL)	18.9		2.9	2.1			
N#C/C(=C\c1ccco1)c1nc2ccccc2s1	16.2	49.6 (≈ 12.5 µg/mL)	47.3						
N#C/C(=C\c1ccccc1OCC(=O)O)c1nc2ccccc2s1	53.8	2.32 (≈ 0.78 µg/mL)	52.3						
COc1ccc(/C=C(\C#N)c2nc3ccccc3s2)cc1OC	61.4	> 77.6	32.5						
N#C/C(=C\c1ccc(-c2cc(C(=O)O)cc(C(=O)O)c2)o1)c1nc2ccccc2s1	1.15	60.1 (≈ 25 µg/mL)	14.4		2.8				
N#C/C(=C\c1ccc(-c2cccc(C(=O)O)c2)o1)c1nc2ccccc2s1	3.74	> 67.2	3.12						
N#C/C(=C\c1ccc([N+](=O)[O-])o1)c1nc2ccccc2s1	19.6	> 84.2	19.6		2.8				
COc1cc(/C=C(\C#N)c2nc3ccccc3s2)ccc1O	7.83	20.3 (≈ 6.26 µg/mL)	34.8						
N#C/C(=C\c1ccc(O)cc1)c1nc2ccccc2s1	10.4	> 89.9	2.26						
COc1c(N2C[C@@H]3CCCN[C@@H]3C2)c(F)cc2c(=O)c(C(=O)O)cn(C3CC3)c12 [MOXIFLOXACIN]					2.2	1.8	2.7		
N#C/C(=C\c1ccc(O)cc1O)c1nc2ccccc2s1	23.2	10.6 (≈ 3.12 µg/mL)	45.7						
N#C/C(=C\c1ccc(F)cc1)c1nc2ccccc2s1	4.11	89.3 (≈ 25 µg/mL)	10.6						
N#C/C(=C\c1ccc2c(c1)OCO2)c1nc2ccccc2s1	66	81.7 (≈ 25 µg/mL)	45.7						
CO[C@H]1/C=C/O[C@@]2(C)Oc3c(C)c(O)c4c(O)c(c(/C=N/N5CCN(C)CC5)c(O)c4c3C2=O)NC(=O)/C(C)=C\C=C\[C@H](C)[C@H](O)[C@@H](C)[C@@H](O)[C@@H](C)[C@H](OC(C)=O)[C@@H]1C [RIFAMPIN]		0.5 (≈ 0.411 µg/mL)	23.5		1.3	2		3.3	
N#C/C(=C\c1ccc([N+](=O)[O-])s1)c1nc2ccccc2s1	54.8	> 79.9	60.3						
N#C/C(=C\c1c[nH]c2ccccc12)c1nc2ccccc2s1	37.9	> 83.1	45.7						
NNC(=O)c1ccncc1 [ISONIAZID]		0.4 (≈ 0.0549 µg/mL)	93.2		1.2	1.9			2.8
